Source: PubChem BioAssay (several laboratories)
Most compounds without a hit are left out; they make up all but 3.5% or so of the library.
WT yeast gro inh – growth inhibition of WT strain, primary screen, mitochondrial fusion inhibitor project, WT and mutant strains, chemical genetic; 2.1% of 190,000 active; AID 1362, 2008; mitochondrial fusion phenotypic screen; inhibition, % at 10 µM; in the data active means inhibition above about 58%; tested in S. cerevisiae
MEKK2 mut-MEK5 – MEK5 binding signal on mutant MEKK2 PB1, primary screen, biochemical, multiplex bead flow cytometry, Alexa488-MEK5 | percent response, % at 10 µM | Alexa488-MEK5 binding to MEKK2 mutant | AID 1530, 2009 | 0.35% of 290,000 active; in the data active means percent response above about 24%, passing the limit was not always enough
ABCG2 block – ABCG2 efflux pump inhibitors, primary screen, multiplex with ABCB1, IgMXP3 cells, flow cytometry; JC-1 efflux; inhibition, % at 6.6 µM; 0.1% of 190,000 active;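 active means inhibition above 80%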
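System: two drug-resistant human cell lines, ABCG2 and ABCB1; controls: nicardipine high and DMSO low controls; times: 10 min exposure at 25 °C with rotation, no wash; detection: flow cytometry of retained JC-1 fluorescence; read-out basis: percent efflux inhibition, scaled nicardipine 100% to DMSO 0%; doses: one concentration, 6.6 µM final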
ABCB1 inh – ABCB1 efflux pump inhibitors, primary screen, cell-based, multiplex, flow cytometry, ABCG2 counter-screen | ATP-dependent translocase ABCB1 (Homo sapiens), P08183 | CCRF-Adr cells, JC-1 efflux | inhibition, % at 6.6 µM | 0.067% of 190,000 active; in the data active means inhibition above about 40%;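 further: higher value means more JC-1 retained so stronger ABCB1 efflux block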
MEKK2 WT-MEK5 – modulators of MEK5 binding to wildtype MEKK2, primary screen, biochemical, multiplex bead flow cytometry, Alexa488-MEK5; binding response (% of control), % at 10 µM; Alexa488-MEK5 binding to MEKK2 WT; actives lie on both sides; Mitogen-activated protein kinase kinase kinase 2 (Homo sapiens), Q9Y2U5; 1.1% of 290,000 active; AID 1531, 2009; in the data active means binding response below about 67% or above about 130%
MEKK3 PB1 HTS – modulators of MEKK3-MEK5 PB1 binding, primary screen, biochemical, wildtype MEKK3, multiplex bead flow cytometry, Alexa488-MEK5; bead-based flow cytometry, Alexa488-MEK5 binding to MEKK3; actives lie on both sides; 0 = blocked by unlabeled MEK5, 100 = vehicle; binding response (% of control), % at 10 µM; 1.4% of 290,000 active; AID 1529, 2009;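 active means binding response more than 3 SD above or below the average of its plate-row segment, actives on both sides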;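 further: Alexa488 bead fluorescence after subtracting the streptavidin-only scavenger bead signal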
Target sequence (Q99759 whole entry, looked up): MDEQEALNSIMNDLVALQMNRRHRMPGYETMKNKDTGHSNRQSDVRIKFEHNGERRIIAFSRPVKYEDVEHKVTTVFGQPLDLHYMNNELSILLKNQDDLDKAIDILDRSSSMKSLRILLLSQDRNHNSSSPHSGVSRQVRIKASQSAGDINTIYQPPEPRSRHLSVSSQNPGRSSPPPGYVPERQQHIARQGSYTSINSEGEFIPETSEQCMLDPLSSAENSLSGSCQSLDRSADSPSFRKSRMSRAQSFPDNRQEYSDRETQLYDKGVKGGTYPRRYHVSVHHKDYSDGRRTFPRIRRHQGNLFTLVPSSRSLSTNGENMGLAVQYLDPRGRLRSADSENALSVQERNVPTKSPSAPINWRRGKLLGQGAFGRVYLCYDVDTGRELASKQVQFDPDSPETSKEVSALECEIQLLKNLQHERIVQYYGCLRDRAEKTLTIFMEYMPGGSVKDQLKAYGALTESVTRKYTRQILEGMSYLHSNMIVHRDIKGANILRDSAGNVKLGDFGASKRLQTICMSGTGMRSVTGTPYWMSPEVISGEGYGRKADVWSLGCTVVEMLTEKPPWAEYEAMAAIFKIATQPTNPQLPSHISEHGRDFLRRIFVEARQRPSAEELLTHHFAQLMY
Each line names hits and unclear results; the compound was inactive in the other large screens; [ ] = remark or other dose.

N/C(=N\OC(=O)C12CC3CC(CC(C3)C1)C2)c1ccccc1	WT yeast gro inh 87
Cc1cccc(/C=N/Nc2ccc3ccccc3n2)c1	WT yeast gro inh 64
Cc1cc(NCCC(C)C)n2nc(C)c(-c3ccccc3)c2n1	WT yeast gro inh 71.7
OC(COCC(F)(F)C(F)(F)C(F)(F)C(F)F)Cn1c2ccccc2c2ccccc21 (configuration not stated)	WT yeast gro inh 91
O=C(COc1ccc(F)cc1Cl)N(Cc1nnc(-c2ccccc2Cl)o1)C1CC1	none (no result: WT yeast gro inh, ABCG2 block, ABCB1 inh)
CCCCCCCCOC(=O)CCn1[nH]c(=O)c2ccccc2c1=O	WT yeast gro inh 79.6
Cc1ccc(CNc2nc(-c3cccs3)nc3ccccc23)cc1	WT yeast gro inh 76
CCCCCCc1cc2cc(C(=O)NC)c(=N)oc2cc1O	none
Cc1cc(-c2ccccc2)nc(SC(C(=O)O)c2ccccc2)n1 (configuration not stated)	MEKK2 WT-MEK5 -1.0
COC(=O)/C(=N/Nc1ccccc1C)Sc1nnc(C(O)c2ccccc2)n1-c1ccccc1 (configuration not stated)	none
NNC(=S)NCCc1ccccc1	none
CCOc1cc2c(C#N)c(N3CCCC3)nc(N)c2c(N)n1	none (no result: WT yeast gro inh, ABCG2 block, ABCB1 inh)
Cc1cccc(NC(=O)/C=C/c2ccc([N+](=O)[O-])s2)c1	none
CC(=O)c1cccc(NC(=O)C2C(c3ccccc3)C2(Cl)Cl)c1 (configuration not stated)	none
COc1ccc(OC)c(C(C(=O)NCc2ccco2)N(C(=O)Cn2nnc3ccccc32)C2CC2)c1 (configuration not stated)	none
Cc1ccc2nc(Cl)nc(-c3ccccc3)c2c1	none
CC1Oc2ccccc2C=C1/C=N/NC(=O)c1ccccc1O (configuration not stated)	WT yeast gro inh 71
Fc1ccc(-c2csc3[n+]2CCS3)cc1	WT yeast gro inh 70
CSCc1nnc(NC(=O)c2ccc(S(=O)(=O)N(CC(C)C)CC(C)C)cc2)o1	WT yeast gro inh 71.8 (no result: MEKK2 mut-MEK5, MEKK2 WT-MEK5, MEKK3 PB1 HTS)
Cc1ccc(-n2ncc3c2CCCC3NC(=O)CSc2ccccn2)cc1C (configuration not stated)	none (no result: WT yeast gro inh, ABCG2 block, ABCB1 inh)
O=C(Nc1ccc2c(c1)oc1ccc(S(=O)(=O)N3CCCC3)cc12)C1CC1	ABCG2 block 110
CCn1ccnc1CN1CCc2c([nH]c3ccccc23)C1C(C)(C)C (configuration not stated)	none
COc1ccccc1NC(=O)CSc1nncn1-c1ccccc1	none (no result: WT yeast gro inh, ABCG2 block, ABCB1 inh)
Cc1ccc(C)c(C(=O)N(Cc2nc(-c3ccc(Cl)cc3)no2)C(C)C)c1	WT yeast gro inh 69.9
Cc1ccc(Cl)cc1NC(=S)N(Cc1ccco1)C(C)c1cccs1 (configuration not stated)	none
COc1cccc(C(=O)O/N=C(\N)Cc2ccc(Cl)cc2)c1	WT yeast gro inh 68
CCCOc1ccc(Cl)cc1/C=C1/C(=O)ON=C1C	none (no result: WT yeast gro inh, ABCG2 block, ABCB1 inh)
c1ccc(-c2noc(-c3ccc4c(c3)OCO4)n2)nc1	WT yeast gro inh 64
O=[N+]([O-])c1ccc(NC(=S)NCCc2ccccc2)cc1	WT yeast gro inh 81
Cc1ccc2nc(-c3cccc(Br)c3)cc(C(=O)NC3=NCCS3)c2c1	none
Cn1c(=O)oc2cc(S(=O)(=O)NCc3ccccc3)ccc21	none
Cc1ccc(S(=O)(=O)Nc2ccc3c(c2)n(C)c(=O)n3C)c(C)c1	none
CCO[C@@H]1OC(C(=O)O)=C[C@H](C2CC2)[C@H]1CCCO	none
COC(=O)c1ccn(C(=O)c2ccc(Cl)cc2)n1	WT yeast gro inh 92.6 (no result: MEKK2 mut-MEK5, MEKK2 WT-MEK5, MEKK3 PB1 HTS)
NS(=O)(=O)c1ccc(CCNC(=O)c2ccc[nH]c2=S)cc1	none (no result: WT yeast gro inh, ABCG2 block, ABCB1 inh)
CC(=O)NCc1ccc(-c2nc3ccccc3s2)cc1	none
CCCCC(c1nnnn1CC1CCCO1)N1CCN(c2cc(Cl)ccc2C)CC1 (configuration not stated)	WT yeast gro inh 60
Cn1c(CSCc2ccccc2Cl)n[nH]c1=S	none
COCCNC(=O)C(OC(=O)c1ccco1)c1ccccc1Cl (configuration not stated)	none (no result: WT yeast gro inh, ABCG2 block, ABCB1 inh)
Cc1ccc(NCc2n[nH]c(=S)n2Cc2ccccc2)cc1Cl	WT yeast gro inh 67
CC(C(=O)O)n1nc(-c2ccccc2)c2ccccc21 (configuration not stated)	none (no result: WT yeast gro inh, ABCG2 block, ABCB1 inh)
Cc1ccc(C)c(NC(=O)c2ccccc2NS(=O)(=O)c2cc([N+](=O)[O-])ccc2C)c1	WT yeast gro inh 80.4
C/C(CCN1CCc2nc(-c3ccccc3)c(-c3ccccc3)cc2C1)=N\OC[C@@H](C)[C@H](OCc1ccccc1)C(C)C	WT yeast gro inh 61
O=C(NCCCN1CCOCC1)C(=O)NCc1ccccc1Cl	none
COc1ccccc1NC(=O)CN1CCN(CC(=O)Nc2ccc(OCc3ccccc3)cc2)CC1	WT yeast gro inh 66
CCOP(=O)(OCC)C(Nc1cccc(C(F)(F)F)c1)c1ccc(F)cc1 (configuration not stated)	none
COC(=O)C1C(c2ccccc2)C(C(=O)OCc2ccco2)C1c1ccccc1 (configuration not stated)	WT yeast gro inh 76
CC(=O)Oc1ccc(-c2cccc(C(=O)Oc3ccccc3)c2)cc1	WT yeast gro inh 74
O=C(Nc1nc(-c2ccccn2)cs1)c1ccc([N+](=O)[O-])o1	none (no result: WT yeast gro inh, ABCG2 block, ABCB1 inh)
CC1CCC(C(C)C)C(OCC(O)C[N+]2(C)CCCCC2)C1 (configuration not stated)	none
OCCN1CCN(C(c2cccs2)c2ccc3cccnc3c2O)CC1 (configuration not stated)	MEKK2 WT-MEK5 68[inhibitor] (no result: ABCG2 block, ABCB1 inh)
Cc1cccc(C)c1OCC(O)Cn1c2ccccc2c2ccccc21 (configuration not stated)	WT yeast gro inh 83
Cc1ccc(C(=O)N2CCOCC2)cc1S(=O)(=O)N1CCCCC1	none (no result: WT yeast gro inh, ABCG2 block, ABCB1 inh)
O=C1c2cccc3cccc(c23)C(=O)N1CCCN1CCN(c2ccc(F)cc2)CC1	WT yeast gro inh 60
CN(C)c1ccc(C(=O)c2ccc(N(C)C)c3ccccc23)cc1	WT yeast gro inh 60.8
